Source: PubChem BioAssay AID652202 (Vanderbilt Specialized Chemistry Center, 2013)
Activity calls are given as the source filed them. How the calls were made is not given here.

Molecular target: Metabotropic glutamate receptor 3 (Rattus norvegicus) (UniProt P31422)
Experiment: glutamate potency shift at rat mGlu3 – cell-based, TRex293, Galpha15, Fluo4 calcium, selectivity assay for mGlu5 silent allosteric modulator project (AID 652202)
Conditions: TRex293 rmGlu3+Galpha15, Fluo4 calcium mobilization
Method in brief: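 Test system: TRex293 cells with rat mGlu3 and Galpha15 / Medium: HBSS/HEPES/probenecid buffer, pH 7.4 / Also added: glutamate, 10 nM–1 mM / Doses: compound at 10 µM, 1% DMSO / Times: Fluo4-AM loading 60 min at 37 °C, glutamate added at 80 s / Signal: Fluo4 calcium fluorescence / Measure: modulation of glutamate concentration-response by compound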

Sequence of Metabotropic glutamate receptor 3 (Rattus norvegicus) (P31422 whole entry, looked up): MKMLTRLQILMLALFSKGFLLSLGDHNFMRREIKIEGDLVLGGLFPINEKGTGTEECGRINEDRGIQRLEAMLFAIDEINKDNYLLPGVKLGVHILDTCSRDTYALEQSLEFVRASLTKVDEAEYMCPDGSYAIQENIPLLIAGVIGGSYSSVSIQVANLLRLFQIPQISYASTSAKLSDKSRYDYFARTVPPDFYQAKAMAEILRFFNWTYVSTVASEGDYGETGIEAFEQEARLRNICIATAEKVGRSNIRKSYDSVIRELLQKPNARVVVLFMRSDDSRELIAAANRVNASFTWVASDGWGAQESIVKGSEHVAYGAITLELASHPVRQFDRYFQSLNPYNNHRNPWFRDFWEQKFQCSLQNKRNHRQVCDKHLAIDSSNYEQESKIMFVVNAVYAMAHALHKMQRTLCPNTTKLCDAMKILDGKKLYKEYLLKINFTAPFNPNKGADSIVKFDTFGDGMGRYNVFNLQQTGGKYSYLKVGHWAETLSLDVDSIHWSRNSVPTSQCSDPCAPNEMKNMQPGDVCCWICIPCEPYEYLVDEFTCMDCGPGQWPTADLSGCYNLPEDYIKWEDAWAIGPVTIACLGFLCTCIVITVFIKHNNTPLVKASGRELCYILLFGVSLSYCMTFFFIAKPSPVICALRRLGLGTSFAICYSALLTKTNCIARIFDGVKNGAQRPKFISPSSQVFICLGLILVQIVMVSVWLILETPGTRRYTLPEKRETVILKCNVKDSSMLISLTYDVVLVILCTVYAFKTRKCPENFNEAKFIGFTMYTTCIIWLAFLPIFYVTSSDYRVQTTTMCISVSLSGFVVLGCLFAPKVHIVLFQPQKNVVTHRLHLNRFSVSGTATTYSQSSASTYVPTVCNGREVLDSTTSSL

O=C(c1ccc(C#Cc2cccc(F)c2)cn1)N1CC2CC2C1 (stereo unspecified)
glutamate EC50 in presence of 10 uM compound: inactive
